CCR6 antagonist – antagonists of human CCR6 receptor; P51684; CHO-K1 CCR6 PathHunter beta-arrestin, luminescence, CCL20-stimulated; inhibition, % at 20 µM; 340,000 compounds, 0.49% hits;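 active means compounds whose inhibition of the agonist-driven luminescence signal at 20 µM reaches about 50%, limit read from the data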;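 further: cells stimulated with CCL20 at 14 nM final; plate controls were DMSO with CCL20 for no effect and DMSO without agonist for full effect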
APJ antag – APJ receptor antagonism. CHO-K1 APJ beta-arrestin complementation, luminescence. 330,000 compounds, 0.32% hits. inhibition, % at 20 µM. AID 2521;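 active means inhibition above about 40% at 20 µM, limit read from the data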;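 further: cells challenged with 10 nM apelin-13 agonist together with compound; plate controls were apelin-13 plus DMSO wells for no effect and DMSO wells lacking apelin-13 for full effect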
APJ ag – agonists of human APJ apelin receptor. activation, % at 20 µM. CHO-K1 APJ PathHunter beta-arrestin, luminescence; 0% DMSO wells, 100% apelin. P35414. 330,000 compounds, 0.11% hits;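 active means activation more than six SD over the plate average, tested at 20 µM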;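 further: 0% = DMSO alone and 100% = apelin-13 at 10 nM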
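Material: CHO-K1 APJ beta-arrestin complementation cell line; Input: cell density 1000 per well; Incubation: compound stimulation 90 min at 25 °C, detection 60 min; Signal: luminescence from split beta-galactosidase complementation, Galacton Star/Emerald II substrate; Controls: DMSO-only wells as negative, 10 nM Apelin-13 as positive control.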
Beta2AR agonist – agonists of human beta-2 adrenergic receptor inducing internalization. AID 504454. P07550. Am2.2-beta2AR cells, FAP receptor internalization, flow cytometry. 340,000 compounds, 0.43% hits. response, % (no concentration beside the values);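 active means response above a set limit, near 3 SD of response in nonfluorescent compounds, cut at about 42% in these data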
EBI2 antag – antagonists of human EBI2 receptor; 360,000 compounds, 0.81% hits; inhibition, % at 5 µM; EBI2 beta-arrestin recruitment, luminescence, 7a,25-OHC stimulated; in the data active means inhibition above about 38%;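 further: enzyme fragment complementation signal reports receptor beta-arrestin coupling in cells; 0% = agonist plus DMSO wells and 100% = wells without agonist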
Target sequence (P32249 whole entry, looked up, the tested form may be a part): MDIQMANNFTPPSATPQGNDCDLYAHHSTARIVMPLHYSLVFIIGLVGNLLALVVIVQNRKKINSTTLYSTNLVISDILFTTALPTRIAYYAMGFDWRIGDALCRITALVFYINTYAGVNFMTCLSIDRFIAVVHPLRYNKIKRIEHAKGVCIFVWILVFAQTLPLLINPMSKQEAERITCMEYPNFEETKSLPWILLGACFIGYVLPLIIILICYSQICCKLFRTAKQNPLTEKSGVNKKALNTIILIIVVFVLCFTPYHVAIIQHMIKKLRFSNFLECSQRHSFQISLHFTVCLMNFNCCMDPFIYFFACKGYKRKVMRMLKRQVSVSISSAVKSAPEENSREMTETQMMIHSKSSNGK
CXCR6 block – inhibitors of human CXCR6 receptor | O00574 | CHO-K1 PathHunter CXCR6 beta-arrestin, luminescence | inhibition, % at 20 µM | 360,000 compounds, 0.36% hits | AID 602244; in the data active means inhibition above about 34%, passing the limit was not always enough;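 further: antagonist mode with CXCL16 agonist at 10 nM final; 0% = 10 nM CXCL16 with DMSO and 100% = unstimulated wells without agonist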
Target sequence (O00574 whole entry, looked up): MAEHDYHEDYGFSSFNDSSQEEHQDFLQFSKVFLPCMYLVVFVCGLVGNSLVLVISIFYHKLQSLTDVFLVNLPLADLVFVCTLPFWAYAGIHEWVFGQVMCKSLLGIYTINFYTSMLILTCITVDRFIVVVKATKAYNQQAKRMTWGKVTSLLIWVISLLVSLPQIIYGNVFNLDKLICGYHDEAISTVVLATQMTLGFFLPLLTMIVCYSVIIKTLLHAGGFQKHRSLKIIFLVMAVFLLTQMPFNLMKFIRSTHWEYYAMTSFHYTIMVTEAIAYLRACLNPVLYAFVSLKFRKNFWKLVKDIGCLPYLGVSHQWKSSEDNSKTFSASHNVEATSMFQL
Beta2AR ag CP1 – activates human beta-2 adrenergic receptor; shares compounds with Beta2AR agonist; Am2.2-beta2AR cells, FAP surface receptor, flow cytometry; stronger effect = lower value; 1,100 compounds, 25% hits; AID 540358; percent response (surface receptor), % at 10 µM;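 active means surface receptor percent response at or below 58%, roughly 3 SD from nonfluorescent compounds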
FAP fluor counter – counter-screen for beta-2AR agonists: fluorescence in Am2.2 cells. calls only at 10 µM. AID 588765. FAP fluorogen flow cytometry, fluorescence counterscreen; stronger effect = lower value. 1,100 tested, under 10 active. shares compounds with Beta2AR agonist;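 active means percent response below a set limit in fluorescence channel 1 and below 50% in channel 8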
CXCR6 confirm – confirmation of human CXCR6 receptor antagonists; shares compounds with CXCR6 block; CHO-K1 CXCR6 PathHunter beta-arrestin, luminescence; inhibition, % at 20 µM; 700 compounds, 65% hits;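 active means mean inhibition over four retests above 40%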;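 further: receptor stimulated with 10 nM CXCL16 agonist; beta-galactosidase fragment complementation upon beta-arrestin recruitment to receptor; plate controls were CXCL16 plus DMSO for no effect and DMSO without CXCL16 for full effect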
EBI2 antag conf – confirmation of human EBI2 receptor antagonists; shares compounds with EBI2 antag; EBI2 beta-arrestin luminescence, 7a,25-OHC antagonism; inhibition, % at 5 µM; 2,400 compounds, 29% hits; AID 651997;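 active means inhibition of at least 50%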
EBI2 ag – EBI2 agonism counter-screen | AID 652000 | activation, % at 5 µM | 2,400 tested, under 10 active | EBI2-expressing cells, agonist mode, luminescence, 60 min; 0% vehicle, 100% 7α,25-dihydroxycholesterol control | shares compounds with EBI2 antag;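 active means activation of at least 50%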
bGal counter – counter-screen for EBI2 antagonists: E. coli beta-galactosidase inhibition. shares compounds with EBI2 antag. purified beta-galactosidase, luminescent Galacton Star, 15 min. inhibition, % at 5 µM. 2,400 compounds, 1% hits. AID 652176;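 active means replicate-average signal at least 3 plate SD below neutral wells, shown as high inhibition, flagging enzyme-inhibiting false positives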;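 further: 0% = DMSO wells with enzyme and 100% = wells lacking enzyme; higher means stronger loss of beta-gal luminescence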
Numbers without * were called inactive; i = inactive; x = not tested or not shown; + = active, no number. A selection: hits, their analogues and other compounds. The true share with any hit is near 1.8%.

SMILES	CCR6 antagonist	APJ antag	APJ ag	Beta2AR agonist	EBI2 antag	CXCR6 block	Beta2AR ag CP1	FAP fluor counter	others
Cc1ccc(NC(=O)C2CCN(C(=O)NCc3ccccc3)CC2)cc1C	4	-11	4	0	18	2	x	x
CC(=O)Nc1ccc(C=C(C#N)c2ccc(C)cc2)cc1	x	x	x	x	-8	4	x	x
Cc1ccccc1NC(=O)CCC(=O)N/N=C/c1cc([N+](=O)[O-])ccc1O	32	31	-8	10	6	14	x	x
Cc1ccc(Cn2c(=N)n(CC(=O)c3ccc([N+](=O)[O-])cc3)c3ccccc32)cc1	6	-44	8	100*	24	-11	23*	+
CCOC(=O)N1CCC(NC(=S)Nc2ccc3nc(N4CCN(C)CC4)cc(C)c3c2)CC1	11	-10	-1	-1	2	2	x	x
Cc1nc(NC(=O)CSc2nnc(-c3ccccc3)c(-c3ccccc3)n2)c(Cl)cc1Cl	13	5	-2	48*	42*	6	73	i	EBI2 antag conf=25;EBI2 ag=1;bGal counter=3
C=CC[C@H](CC(=O)N(CCO)Cc1ccccc1)C(=O)N[C@H](COC(=O)[C@H](CC=C)CC(=O)OC(C)(C)C)Cc1ccccc1	29	8	-3	4	8	42*	x	x	CXCR6 confirm=25
O=C(CN1CCc2ccccc2C1)Nc1ccccc1N1CCCCCC1	31	-9	-7	110*	25	11	97	i
CCn1cc(C(=O)O)c(=O)c2cc(F)c(N3CCN(S(=O)(=O)c4ccc(NC(C)=O)cc4)CC3)cc21	-4	-1	-2	56*	-2	9	76	i
CCOc1ccc(C(=O)NC(=S)Nc2ccc(N3CCCCC3)cc2)cc1[N+](=O)[O-]	19	25	-2	-3	12	-9	x	x
COc1cc(/C=C2/CCCC(C(=O)C(F)(F)F)=C2O)ccc1O	22	5	-2	21	-5	5	x	x
N#Cc1ccc(C(=O)Nc2cc(S(=O)(=O)Nc3ccc(Cl)cc3)ccc2N2CCCCC2)cc1	13	-15	-1	44*	52*	-5	103	i	EBI2 antag conf=33;EBI2 ag=1;bGal counter=3
CCn1nc(NC(C)=O)c2cc3ccc(C)cc3nc21	-5	3	0	7	2	44*	x	x	CXCR6 confirm=6
COc1cc(C(=O)N2CCC(N3CCCCCC3)CC2)cc(OC)c1OC	19	-31	-3	5	9	1	x	x
CCCOc1ccc(F)cc1-c1cc(C(=O)Nc2ccc(C(C)C)cc2)[nH]n1	x	x	x	x	30	4	x	x
C/C(=N\NC(=O)c1ccc(Cn2cc(Br)cn2)o1)c1ccc(NC(=O)c2ccoc2C)cc1	5	-3	11	5	-18	-19	x	x
CCOC(=O)[C@H]1[C@H]2COc3ccc(C)cc3[C@@H]2N2C(=O)[C@@H](CO)NC(=O)[C@@]12C	8	-8	-3	10	-14	-2	x	x
COc1ccc(CNCCC(c2ccc(F)cc2)c2ccc(OC)cc2)cc1 (configuration not stated)	21	3	-3	35	3	-11	88	i
CCOc1ccc(CN2CCN(Cc3cn(CC)nc3C)CC2CCO)cc1 (configuration not stated)	-10	11	-3	-1	1	47*	x	x	CXCR6 confirm=2
CN(C)S(=O)(=O)c1ccc2c(c1)C(CC(=O)O)OC2=O (configuration not stated)	6	4	3	49*	0	11	104	i
Cc1ccc(NC(=O)c2cc(N3C(=O)C=CC3=O)ccc2N2CCOCC2)cc1	x	x	x	123*	0	89*	42*	i	CXCR6 confirm=28
CC(C)CNc1ncnc2c1sc1nc(N3CCOCC3)c3c(c12)CC(C)(C)OC3	-15	-24	-2	-7	7	-3	142	i
CCN(CCO)c1ncnc2c1sc1nc(CC(C)C)c3c(c12)CC(C)(C)OC3	18	8	5	23	15	-5	25*	i
CCN(Cc1ccccc1)S(=O)(=O)c1cc(C(=O)NC(C)C2CC3CCC2C3)ccc1OC (configuration not stated)	21	9	0	49*	9	4	52*	i
CCCNC(=O)c1nnsc1S(=O)(=O)c1ccc(Cl)cc1	74*	23	-3	81*	12	65*	55*	i	CXCR6 confirm=83*
SMILES	CCR6 antagonist	APJ antag	APJ ag	Beta2AR agonist	EBI2 antag	CXCR6 block	Beta2AR ag CP1	FAP fluor counter	others
C[C@@H]1CC[C@H](Cc2ccc(-n3cccc3)cc2)N1C(=O)OC(C)(C)C	x	x	x	x	11	53*	97	i	CXCR6 confirm=10
COc1ccc([C@H]2C(C(=O)O)=C[C@@H](CC3CCCC3)N2S(=O)(=O)c2ccc(C)cc2)cc1OC	10	11	-4	16	7	0	x	x
CCCCNC(=O)C1(C)CCN1Cc1cccc2c(OC)cc(C(=O)OCC)cc12 (configuration not stated)	x	x	x	x	27	27	x	x
COc1ccc(C2/C=C\CN(C(=O)c3ccccc3)CC(=O)N2Cc2cccc(F)c2)cc1 (configuration not stated)	27	x	x	4	4	-4	101	i
COC(=O)c1ccc(C(=O)OC)c(-n2c(=O)c3ccccc3c3ccccc3c2=O)c1	57*	18	-3	54*	6	40*	105	i	CXCR6 confirm=40
CCc1cccc2c(C(=O)C(F)(F)F)cn(CC(=O)NCC3CCCO3)c12 (configuration not stated)	13	6	-5	3	-10	46*	x	x	CXCR6 confirm=2
COc1ccc(Nc2c(-c3ccc(F)cc3)nc3nc(C)cc(C)n23)cc1	x	x	x	x	5	5	x	x
Cc1cc(S(=O)(=O)N2CCOCC2)ccc1OCC(=O)Nc1ccc(F)c(Cl)c1	15	-6	-2	0	3	-9	112	i
COc1ccc(-c2cc(-c3ccc(OC)cc3)c(C#N)c(SC)n2)cc1	9	-4	0	-5	30	5	x	x
